# Reference: the RNAGym collection of RNA variant scans (doi:10.1126/science.aae0568)
# Fewer inactive variants are shown than the library holds.
# B1: tRNA (parent)
# chain: GUUCCGUUGGCGUAAUGGUAACGCGUCUCCCUCCUAAGGAGAAGACUGCGGGUUCGAGUCCCGUACGGAACG
# Variants of: B1
# Experiment: yeast fitness relative to wild type (ratio to wild type); higher = fitter; tRNA-Arg(CCU), competitive growth, 37 C, YPD
# In short: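 Changes in genotype frequencies gave Darwinian fitness relative to wild type. Frequencies were read by 100-nucleotide paired-end sequencing of gene amplicons before and after pooled Saccharomyces cerevisiae strains, carrying tRNA-Arg(CCU) gene variants at the native locus, were competed in YPD at 37°C for 24 hours in six replicates. A genotype was kept only with ≥ 100 starting reads, and estimates < 0.5 were set to 0.5.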
row,Variant,yeast fitness
1,G25A A65U G68C,0.657
2,G25A C30G U59C C66A,≤ 0.5
3,G25A A40C C55G C61A,≤ 0.5
4,G25A A37U A40C,0.68
5,G25A C29A C55A,0.625
6,G25A A42C,0.868
7,G25A A45U C62A,0.54
8,C24U C49U G56C,0.542
9,G25A A45G G52A U54A,≤ 0.5
10,C24U C55U U59A,0.535
11,G25A A36U A45C U54A,≤ 0.5
12,G25A C29U,0.997
13,G25A C29G,0.721
14,G25A A40C A65C,0.739
15,G25A C29U C66U,0.747
16,C24U U35A A42G A69U,≤ 0.5
17,C24U U32G C49U C60A,0.646
18,G25A C31G A45U,0.612
19,C24U C49G C66A,0.593
20,C24U G41C A42C,0.553
21,C24U C61A G67A,≤ 0.5
22,G25A A37U U47G G56C,0.601
23,C24U C34A G48C,0.693
24,C24U U32G A40U U53C U64G,≤ 0.5

row,Variant,yeast fitness
1,G25A C27U C34G,0.748
2,C24U C34U U59G,≤ 0.5
3,G25A C30G C49U,0.594
4,C24U U26C A57U,≤ 0.5
5,G25A C27G C60A,≤ 0.5
6,C24U C34U C61U,0.545
7,C24U U53C C55U,≤ 0.5
8,C24U G44A C49A U59A,0.528
9,C24U C46U C60U,0.513
10,C24U C55G A57C,≤ 0.5
11,G25A A45C U53C C55U G56C C61A C66U,0.564
12,C24U C49A U64C,1.04
13,C24U U26A U28G G48A A57U,≤ 0.5
14,C24U C49G A65U,≤ 0.5
15,C24U U47C C55G A70U,0.642
16,C24U C49G G52C,0.503
17,C24U G39A A57C,0.727
18,G25A A45U A57U,≤ 0.5
19,C24U U28C A37G C62U,≤ 0.5
20,C24U C34U G48C,≤ 0.5
21,C24U C33G C34U A57U,0.583
22,G25A C31A A45C G50A,0.536
23,G25A A40U U54C,0.565
24,C24U G25A C30U C46A,0.829

row,Variant,yeast fitness
1,C24U C34U A57U G67C,≤ 0.5
2,C24U U26A U28G G52A,≤ 0.5
3,G25A C29G A43C C61A A69U,≤ 0.5
4,G25A C27U,0.901
5,C24U G44A,0.912
6,C24U C46G U54C C62A,≤ 0.5
7,C24U C55U G68C,0.552
8,C24U C55A G56A,0.555
9,C24U G25A C30U C46A A65U,0.562
10,G25A C27G A45U C55A,≤ 0.5
11,C24U U59A C60G,0.754
12,G25A A45U,0.803
13,C24U C33U C34A,0.555
14,G25A A37C G51C A57G,≤ 0.5
15,G25A A43C C60A,0.544
16,C24U U28C,0.988
17,C24U G38C A40G,≤ 0.5
18,C24U C62U,0.976
19,C24U G51C G68A,≤ 0.5
20,G25A A65C,1.01
21,G25A A65G,0.956
22,C24U C61G G63C,0.537
23,G25A A43C G63C G67A,≤ 0.5
24,C24U C34G A40G,≤ 0.5

row,Variant,yeast fitness
1,C24U G68A A70U,0.647
2,C24U G68A A70C,0.656
3,C24U U35C A70C,0.671
4,C24U U32C C46A,0.967
5,C24U U32G A40U,0.513
6,G25A A57G,1.08
7,G25A A57U,0.772
8,G25A A57C,0.697
9,G25A A40C C46U,0.978
10,C24U C66A,0.618
11,G25A A37U U54A,≤ 0.5
12,G25A A43G A45U C46U,≤ 0.5
13,G25A C27U A69C,0.73
14,C24U G67C,0.698
15,C24U G67U,0.869
16,G25A A45C C66U G67C,0.608
17,C24U G51C U53C,≤ 0.5
18,G25A C31G,0.906
19,G25A C31A,0.671
20,C24U U54C,0.812
21,C24U U54A,0.624
22,G25A A69U,1.04
23,C24U G51A G67A,0.556
24,C24U U26C U28C G52C C60G,≤ 0.5

row,Variant,yeast fitness
1,C24U U32G G51A,≤ 0.5
2,C24U C33A G44C U47C,0.674
3,C24U C46A A65G,0.7
4,C24U C49U C55G A70U,0.559
5,G25A C29A A42G,≤ 0.5
6,G25A A40U,0.924
7,G25A A40C,0.839
8,G25A A43C A70C,0.824
9,G25A A43G G48C,0.573
10,C24U U59C A69C,0.618
11,C24U C34G A40U G67A,≤ 0.5
12,C24U U47C G63A,0.829
13,C24U U26A U28G,0.506
14,G25A A42U A65C G67U,≤ 0.5
15,C24U C34U A70G,0.592
16,C24U G48A G63C,0.768
17,C24U U26C A70U,0.678
18,G25A A37C G68U,0.702
19,C24U G25C C30G G50C G56A C66U,≤ 0.5
20,C24U G44A C66A,0.563
21,C24U G25C C31A C33G A65U,0.584
22,C24U G48C C55U,0.614
23,C24U G51A G58A G67A,≤ 0.5
24,C24U G25C C46A,1.02

row,Variant,yeast fitness
1,C24U C46U G51C,≤ 0.5
2,C24U U28C A40C A69C,≤ 0.5
3,C24U U47C U59C A69U,≤ 0.5
4,C24U C60A C66G,0.606
5,C24U G51C,0.624
6,G25A A40U A45G C60A,≤ 0.5
7,C24U G56A,0.998
8,C24U U32C G39C,0.517
9,C24U U59A,0.875
10,C24U C34A,0.783
11,G25A A45G C46U,0.731
12,C24U G68C A70U,≤ 0.5
13,G25A A45U U54C G58C,0.596
14,G25A C29G U54G C61G,≤ 0.5
15,C24U G50A A65U,0.569
16,G25A A36U,0.564
17,C24U G41A G68A,≤ 0.5
18,G25A C29A G38A,≤ 0.5
19,C24U U47A,0.683
20,C24U U26C A40C,0.572
21,C24U G38A G51A G52C,0.634
22,C24U G52C,0.702
23,C24U G50A A70C,0.658
24,C24U U35C G38C C62U A69G,0.723

row,Variant,yeast fitness
1,C24U C55G G63C,0.528
2,C24U U26C G63A A65G,≤ 0.5
3,G25A C30A G67U,0.776
4,C24U C34G A69U,0.506
5,C24U C60A G63A,≤ 0.5
6,C24U U47A U64C C66U,≤ 0.5
7,C24U U35C,0.778
8,G25A C30G G58C C66A,≤ 0.5
9,C24U G58C,0.89
10,G25A A37C C61U,0.572
11,C24U C34U U35G,≤ 0.5
12,C24U C46G A65U,0.782
13,C24U C33U C34G A40U,≤ 0.5
14,C24U C62A A69C,0.524
15,C24U C62A A69G,0.502
16,C24U C34G G63U A70U,0.542
17,G25A A70G,1.04
18,G25A A70U,1.01
19,C24U G68C,0.823
20,C24U G68U,0.892
21,C24U G50C,0.774
22,C24U G48C,0.955
23,C24U G48A,0.915
